An excerpt weighted towards active compounds, which were near 1.8% of everything screened.
LEDGF integ inh: blockers of LEDGF/p75-dependent integrase strand transfer – biochemical, TR-FRET, high throughput, primary screen | HIV-1 integrase (with human LEDGF/p75) | TR-FRET IN-LEDGF/p75 DNA integration, Eu/Cy5 | inhibition, % at 3.7 µM | 370,000 tested, 0.64% active;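 active means inhibition above the screen-wide mean plus 3 SD, cut at about 13% in these data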;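 further: signal is the Cy5 over europium emission ratio at 671 and 618 nm; 0% = plate median of compound wells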
MBD2 DNA inh: inhibitors of MBD2 binding to methylated DNA, primary screen, biochemical, TR-FRET, DNA-binding domain, human; 370,000 tested, 0.31% active; inhibition, % at 4.4 µM; MBD2 binding to methylated oligonucleotide; AID 686964, 2013; Methyl-CpG-binding domain protein 2 (Homo sapiens), Q9UBB5; in the data active means inhibition above about 13%
Casp6 inh: human caspase-6 inhibitors, primary screen, biochemical, VEID-R110 fluorescence, single point, set 2; purified caspase-6, Z-VEID-R110 cleavage fluorescence; inhibition, % at 12.5 µM; 350,000 tested, 0.53% active;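 active means mean inhibition across replicates at least about 35%, with every replicate also reaching that limit, limit read from the data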;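 further: 0% = median of neutral control wells and 100% = no fluorescence left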
NSD2 inh: NSD2 histone methyltransferase inhibitors, primary screen, biochemical, AlphaScreen, single concentration, set 2 | NSD2 peptide methylation, 120 min | 310,000 tested, 0.54% active | inhibition, % at 12.5 µM; in the data active means inhibition above about 50%
UHRF1 MBD2 ctr: UHRF1 methylated DNA binding inhibitors, primary screen, counter-screen for MBD2 inhibitor project, biochemical, TR-FRET, human UHRF1, single concentration; AID 687016, 2013; UHRF1 binding to methylated oligo; E3 ubiquitin-protein ligase UHRF1 (Homo sapiens), Q96T88; inhibition, % at 4.4 µM; 370,000 tested, 0.75% active; in the data active means inhibition above about 21%;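 further: UHRF1 SRA domain binding a hemimethylated CpG hairpin DNA probe; 0% = median of test compound wells and 100% = reference inhibitor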
TDP2 inh: human TDP2 enzyme inhibitors, primary screen, biochemical, epi absorbance, recombinant enzyme; Tyrosyl-DNA phosphodiesterase 2 (Homo sapiens), O95551; T5PNP hydrolysis, p-nitrophenol absorbance 415 nm; inhibition, % at 12.8 µM; 370,000 tested, 0.34% active;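 active means inhibition above the mean of all tested compounds plus 3 SD, set per campaign, cut at about 25% in these data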;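 further: 0% = DMSO with enzyme and 100% = buffer with substrate but no TDP2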
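Assay system: Recombinant human TDP2 | Quantity: 120 nM TDP2 per well | Incubation: 2 h at 37 °C | Signal: Epi absorbance | Evaluation: Percent inhibition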
* = called active by the depositor; . = no result given.

SMILES	LEDGF integ inh	MBD2 DNA inh	Casp6 inh	NSD2 inh	UHRF1 MBD2 ctr	TDP2 inh
COCC#Cc1ccc2c(c1)O[C@@H](CN(C)C(=O)NC(C)C)[C@H](C)CN([C@@H](C)CO)S2(=O)=O	.	.	3	.	.	.
N=C1C(=O)OCC1c1ccccc1NC(=O)c1ccc(F)cc1 (centres undefined)	-2	-1	.	-2	51*	10
CCC(=O)N1CC2(C1)CN(C(=O)Nc1ccccc1F)[C@@H](CO)c1[nH]c3cc(OC)ccc3c12	.	.	3	.	.	.
Nc1ccc2c(c1)C(=O)Cc1ccccc1S2	0	1	0	-2	49*	-6
O=C(O)c1ccc(NC(=O)c2ccc(COc3ccccc3)o2)cc1	0	1	2	-6	26*	-4
CCOC(=O)C(Cc1ccnc2ccccc12)=NO	2	-3	-1	0	-3	-3
C=C(NC(=O)C(=C)NC(=O)c1csc(C2=NC3c4csc(n4)C4NC(=O)c5csc(n5)C(C(C)(O)C(C)O)NC(=O)C5CSC(=N5)/C(=C/C)NC(=O)C(C(C)O)NC(=O)c5csc(n5)C3(CC2)NC(=O)C(C)NC(=O)C(=C)NC(=O)C(=C)NC(=O)C(C(C)C)NC2C=Cc3c(C(C)O)cc(nc3C2O)C(=O)OC4C)n1)C(N)=O (centres undefined)	32*	7	9	.	-2	5
CCn1c2ccccc2c2cc(NC(=O)C(=O)N3CCOCC3)ccc21	-5	-1	.	0	23*	11
COc1ccc(NC(=O)c2cccc(S(=O)(=O)N3CCN(c4ccccc4)CC3)c2)c(OC)c1	-1	5	-3	-2	22*	4
Cc1ccc(NC2=C([N+](=O)[O-])CS(=O)(=O)C2)cc1	1	-1	.	1	-1	0
CN(C)CCCNC(=O)C[C@H]1CC[C@@H]2[C@@H](COc3ccc(NC(=O)c4cccc(F)c4)cc3C(=O)N2C)O1	.	.	1	.	.	.
C[C@@H](NC(=O)C[C@H]1CC[C@H](NC(=O)c2cccnc2)[C@H](CO)O1)c1ccccc1	.	.	-2	.	.	.
C(#Cc1ccccc1)C[N+]1(CC#Cc2ccccc2)CCCCC1	3	-2	-5	-1	5	6
COc1ccccc1C(=O)Nc1ccc2c(c1)OC[C@@H](C)N(C)C[C@@H](C)[C@@H](OC)CN(C)C2=O	.	.	10	.	.	.
Cc1ccc(S(=O)(=O)N2CCN(C(=O)CCn3nc(C)c(C)c3C)CC2)cc1	-5	2	0	3	2	-4
CCOc1ccc(NC(=O)CN(C)C(=O)c2ccccc2Cc2ccccc2)cc1OCC	3	5	12	3	21*	1
Cc1[nH][nH]c(=O)c1C(c1ccc(O)c([N+](=O)[O-])c1)c1c(C)[nH][nH]c1=O	5	-12	.	11	-18	13
COc1ccc(-n2c(C)c3c(OC)cccc(=O)c3c2C)cc1	-2	-3	.	9	-4	12
Clc1ccc2nc(-c3cccc(Br)c3)c(Cc3ccccc3)n2c1	0	3	8	.	21*	-6
NS(=O)(=O)c1ccc(NCc2cnc3ccccc3n2)cc1	4	0	1	5	-5	4
CCOc1ccccc1C=C1SC(=S)N(CC)C1=O	0	1	-2	-6	2	-5
COc1ccc([N+](=O)[O-])cc1NC(=O)CSc1nc(C)c(C)c(C)n1	0	0	.	.	0	-6
COc1ccc(-c2nc3c(C(=O)NCCN(C)C)cccc3c3ccccc23)cc1	-7	13	-15	4	-14	-1
O=C(CCN1CCCCC1)N[C@H]1CC[C@H](CCNS(=O)(=O)c2ccc(F)cc2)O[C@H]1CO	.	.	5	.	.	.
CCS(=O)(=O)N1CC(=O)N2[C@@H](CO)[C@H](c3ccc(C#Cc4ccc(F)cc4)cc3)[C@@H]2C1	.	.	0	.	.	.
SMILES	LEDGF integ inh	MBD2 DNA inh	Casp6 inh	NSD2 inh	UHRF1 MBD2 ctr	TDP2 inh
Cc1ccc(N(C(=O)C2CCC(=O)N2)C2(C(=O)NC3CCCC3)CCCCC2)cc1 (centres undefined)	0	-2	.	0	78*	5
Fc1cccc(Cc2c(C3CCCCC3)nc3c4ccccc4ccn23)c1	-5	11	-1	.	25*	9
CCCCCC(=O)N1CC2(C)CN(C(=O)CCCCC)CC(C)(C1)C2=O	6	15*	.	-2	23*	7
O=C(NC1CCC1)[C@@H]1[C@@H](CO)[C@@H]2Cn3c(ccc(-c4ccc(F)cc4)c3=O)[C@@H]2N1Cc1ccccn1	.	.	7	.	.	.
O=C(N/N=C/C=C/c1ccco1)c1ccncc1	0	-2	13	4	-2	7
CCN(CC)c1ccc2nc3c4ccccc4c(=O)cc-3oc2c1	-4	4	10	.	6	2
COC(=O)[C@]12C[C@H](CC(=O)NCC3CCCCC3)C(=O)N(Cc3ccco3)C1=C[C@H](C(C)(C)C)O[C@@H]2C	-1	1	.	.	1	-4
Cc1cc(N(C)C)ccc1[N+](=O)[O-]	1	-8	4	-2	-4	-11
C/C(=N\NC(=O)CN1CCCCC1)c1cccc([N+](=O)[O-])c1	-2	0	1	-1	25*	0
O=C(CSc1nnnn1C1CCCCC1)Nc1ccc(F)cc1	3	4	0	2	0	3
Cc1ccc(CNC(=O)c2ccc(N3CCC4(CC3)CC(c3ccccc3)=NO4)c([N+](=O)[O-])c2)cc1	1	4	-2	.	22*	8
COC(=O)C1=NNC2C(=O)N(C3CCCCC3)C(=O)C12 (centres undefined)	-1	11	-5	-4	26*	-6
CC(=O)N1c2ccc(S(=O)(=O)N3CCCC3C(=O)NCc3ccccc3Cl)cc2CC1C (centres undefined)	-6	3	1	.	49*	-2
Cc1cnc(C(=O)OCC(=O)N2C(C)CCCC2C)cn1 (centres undefined)	-3	-1	3	-4	24*	-1
Nc1c(C(=O)N/N=C/c2cccnc2)oc2nc(-c3ccccc3)cc(-c3ccco3)c12	5	-7	6	-2	-5	-4
CN1C(=O)c2cc(NC(=O)c3cc(F)cc(F)c3)ccc2OC[C@H]2O[C@@H](CC(=O)O)CC[C@@H]21	.	.	27	.	.	.
CCOC(=O)C1CCCN(C(=O)Nc2c(-c3ccccc3)noc2C)C1 (centres undefined)	-1	4	-2	-1	32*	10
O=C1N=C(N2C=CC(=C3C=CNC=C3)C=C2)/C(=C/N=NC(=O)c2ccccc2O)S1	-1	-16	36*	16	-10	-15
O=C(CCc1ccccc1)N[C@@H]1c2ccccc2CC[C@H]1OCc1ccccc1	6	5	4	.	23*	-9
CC1Cc2ccccc2N1C(=O)COC(=O)c1ccco1 (centres undefined)	-5	4	3	-4	0	3

Source: PubChem (several laboratories)
